# Source: PubChem BioAssay
# SMARCA2 activ = activators of SMARCA2 function | MG213 cells, MMTV-luciferase reporter, dexamethasone, overnight | activation, % at 9.1 µM | hit rate 1% among 370,000 | AID 652017; in the data active = activation above about 7.8%;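 also: 0% = vehicle wells and 100% = reference activator wells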
# SR-BI DiI-HDL act = SR-BI HDL lipid transfer activation; activation, % at 12.5 µM; hit rate 0.096% among 320,000; CHO ldlA[mSR-BI] cells, DiI-HDL uptake fluorescence, 3 h; 100 = double the neutral-control signal;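 active = mean replicate activation of at least 60% and every replicate at or above 60%; inconclusive = mean or all-replicate condition met, but not both; inactive = mean below 60% and not all replicates reaching 60%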;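 also: 0% = median plate neutral-control signal and 100% = twice that signal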
#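 Assay system: LDL receptor-deficient CHO ldlA cells overexpressing murine SR-BI / Medium: BSA-supplemented, HEPES-buffered Ham's F12, pH 7.4 / Probe or stimulus: DiI-labelled HDL at 10 µg/mL final / Timing: compound with DiI-HDL co-incubation, 3 h at 37 °C / Technique: bottom-read cell fluorescence after medium removal, ex 550/em 595 nm / Measure: HDL uptake via cellular fluorescence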
# Yeast superoxide = caloric restriction mimetics inhibiting age-related superoxide in yeast. S. cerevisiae aged cells, superoxide DHE fluorescence; hits give low values. AID 2690. superoxide response (% of plate mean), % at 10 µM. hit rate 0.18% among 330,000;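 active = superoxide response under a set limit, about three screen SD below normal, cut at about 65% in these data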;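 also: yeast aged for seven days with compound at 30 °C before DHE staining; 100% = average MFI of all compound-treated wells on the plate with controls excluded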
# AHR act = human AHR activation; activation, % at 5 µM; hit rate 2.5% among 320,000; AHR-responsive luciferase reporter cells, luminescence; P35869; in the data active = activation above about 47%;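 also: 0% = vehicle wells and 100% = reference agonist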
# Target sequence (P35869 whole entry, looked up): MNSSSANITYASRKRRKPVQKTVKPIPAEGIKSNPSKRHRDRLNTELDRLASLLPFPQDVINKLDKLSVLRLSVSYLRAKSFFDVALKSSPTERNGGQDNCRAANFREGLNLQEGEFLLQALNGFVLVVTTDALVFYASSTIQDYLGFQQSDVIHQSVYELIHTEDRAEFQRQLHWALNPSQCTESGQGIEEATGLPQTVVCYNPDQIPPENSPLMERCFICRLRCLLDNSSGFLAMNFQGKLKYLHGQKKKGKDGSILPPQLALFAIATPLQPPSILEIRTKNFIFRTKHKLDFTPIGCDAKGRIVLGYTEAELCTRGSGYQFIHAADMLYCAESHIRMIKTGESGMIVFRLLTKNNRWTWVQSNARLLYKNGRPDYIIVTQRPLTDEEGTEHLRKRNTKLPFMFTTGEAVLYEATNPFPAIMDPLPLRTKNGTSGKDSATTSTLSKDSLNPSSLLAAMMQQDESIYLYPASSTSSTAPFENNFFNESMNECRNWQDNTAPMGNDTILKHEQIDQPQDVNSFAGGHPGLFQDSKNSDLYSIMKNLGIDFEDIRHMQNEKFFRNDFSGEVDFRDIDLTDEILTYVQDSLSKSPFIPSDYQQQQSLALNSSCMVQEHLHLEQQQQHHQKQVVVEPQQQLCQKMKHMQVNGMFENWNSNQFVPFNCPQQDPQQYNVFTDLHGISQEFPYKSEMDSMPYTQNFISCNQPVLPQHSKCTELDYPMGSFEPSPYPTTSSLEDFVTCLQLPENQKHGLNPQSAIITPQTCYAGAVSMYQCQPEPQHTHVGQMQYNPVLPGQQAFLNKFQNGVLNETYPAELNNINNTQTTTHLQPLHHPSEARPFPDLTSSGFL
# Lipid droplet = hepatic lipid droplet formation modulation; AML12 mouse hepatocytes, oleate lipid droplets, BODIPY imaging; inhibition, % at 6.5 µM; hit rate 0.4% among 240,000;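 active = lipid droplet intensity inhibited by at least 50%, with more than 500 cells counted; inconclusive = wells with under 300 cells, treated as cytotoxic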
#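 System: AML12 hepatocytes (mouse). Probe or stimulus: oleic acid at 100 µM to induce lipid droplet formation. Times: overnight treatment with compound plus oleate. Detection: Image-based BODIPY and DAPI two-channel analysis. Evaluation: percent inhibition of filter-corrected integrated lipid droplet intensity per well.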
# SR-BI DiI inh = mouse SR-BI HDL lipid transfer inhibition; Q61009; ldlA[mSR-BI] CHO cells, DiI-HDL uptake fluorescence, 3 h; inhibition, % at 12.5 µM; hit rate 0.96% among 320,000; AID 488896;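 active = mean replicate inhibition of at least 70% and a set share of replicates each scoring 70 or more; inconclusive = meets just one of the two criteria; inactive = fails both criteria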;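 also: 0% = median of neutral control wells and 100% = median of positive control wells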
# Superoxide pick = confirmation of caloric restriction mimetics inhibiting yeast age-related superoxide. AID 434994. hit rate 1% among 850. shares compounds with Yeast superoxide. S. cerevisiae aging, superoxide DHE fluorescence; hits give low values. superoxide response (% of plate), % at 10 µM;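 active = superoxide signal below 65% of the plate average of sample wells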;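 also: cells aged with compound for 7 days at 30 degrees C before staining; 100% equals mean DHE fluorescence of all compound wells on the plate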
# DHE fluor count = counter-screen for compounds affecting DHE oxidation and fluorescence in yeast; AID 435000; shares compounds with Yeast superoxide; 850 tested, under 10 active; S. cerevisiae BY4741, flow cytometry; hits give low values; fluorescence response, % at 10 µM;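 active = fluorescence response below 15%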;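 also: percent of the mean fluorescence averaged over all compound wells on the plate; lower means stronger quenching of DHE signal or ROS scavenging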
# The depositor's hits bear a star; ? = inconclusive; . = not tested or not shown. A selection: hits, their analogues and other compounds. The true share with any hit is near 4.3%.
SMILES,SMARCA2 activ,SR-BI DiI-HDL act,Yeast superoxide,AHR act,Lipid droplet,SR-BI DiI inh,Superoxide pick,DHE fluor count
COc1ccccc1C1=NN(C(=O)c2ccccc2)C(c2ccc(Br)cc2)C1 (configuration not stated),2.3,-27.5,60.1*,12.9,-11.8,27.5,101.0,97.6
CC1CCN(c2ccc(C(=O)O)cc2NS(=O)(=O)c2ccc(C(C)(C)C)cc2)CC1,-1.2,.,.,.,.,.,.,.
O=C(CN1CCN(c2nc(-c3ccccc3)cs2)CC1)NNC(=O)c1ccc(Br)cc1,-0.8,-30.2,92.2,5.4,19.7,30.2,.,.
COC(=O)C1CN(C(=O)C(C)Oc2ccccc2Cl)c2ccccc2O1 (configuration not stated),-1.3,?,63.5*,9.6,-2.7,-355.8,101.2,101.6
CCCCNC(=O)/C(C#N)=c1\s/c(=C\c2ccccc2OC(F)F)c(=O)n1CCCOC,0.7,-6.0,64.8*,2.4,-5.2,6.0,117.9,103.8
Cc1occc1C(=O)Nc1nccs1,3.2,8.8,99.2,9.6,-1.7,-8.8,.,.
Nc1nc(SCc2ccc(Br)cc2)n[nH]1,2.0,1.7,48.9*,5.2,-10.8,-1.7,101.8,92.3
OCCOCCn1c2ccccc2c2ccccc21,-3.1,6.1,79.6,3.1,.,-6.1,95.0,91.9
COC(=O)C1CN(Cc2cn(Cc3ccc(F)cc3)nn2)CCS(=O)(=O)N1Cc1ccccc1 (configuration not stated),-3.1,.,.,.,.,.,.,.
Cc1ccc(C(=O)N2CCN(c3ccc(Cl)cc3)CC2)cc1,-1.6,-2.5,107.2,2.0,-10.7,2.5,106.1,91.8
N#Cc1ccc(Cn2nnc(-c3ccc(N4CCOCC4)cc3)n2)cc1,2.2,.,.,.,.,.,.,.
COc1ccc(-c2[nH]ncc2/C=N\NS(=O)(=O)c2ccc(Cl)cc2)cc1,.,5.3,89.9,32.6,-6.6,-5.3,.,.
C#CCNC(=O)C[C@H]1C[C@@]2(C(=O)OC)C(=C[C@H](C(C)(C)C)O[C@@H]2C)N(Cc2ccccc2)C1=O,-1.2,.,.,.,.,.,.,.
CCn1c2ccccc2c2cc([N+](=O)[O-])ccc21,-2.3,-32.3,98.3,2.9,2.5,32.3,99.0,92.6
Cc1nn(-c2ccccc2)c(N2CCCC2)c1/C=N/Nc1ccc(S(N)(=O)=O)cc1[N+](=O)[O-],1.3,-80.4,60.3*,43.2,28.6,80.4*,93.4,101.2
O=C(O)CN(c1ccccc1F)S(=O)(=O)c1ccccc1,-4.4,26.2,94.9,-0.5,.,-26.2,93.8,93.7
COc1cc(C=Nn2c(-c3ccc(F)cc3)n[nH]c2=S)ccc1OCc1ccccc1,-2.1,.,.,.,.,.,.,.
Cc1ccc(Cn2cc(CN3[C@H](CC(C)C)COc4cc(Br)ccc4S3(=O)=O)nn2)cc1,6.0,.,.,.,.,.,.,.
Cc1nc(-c2ccccc2)cc(-c2ccccc2)n1,-5.1,-30.6,98.3,18.3,.,30.6,.,.
COc1cccc2sc(Nc3nc(-c4cc5ccccc5oc4=O)cs3)nc12,-2.5,-52.6,111.6,5.3,?,52.6,.,.
O=C(O)C1CCCN1S(=O)(=O)c1ccc(Cl)cc1 (configuration not stated),-1.0,10.7,94.5,-1.8,.,-10.7,106.6,98.3
CCCCCc1ccc(OCCCC[n+]2cccc(C)c2)c(CCCCC)c1,-9.8,29.3,100.2,1.9,-30.9,-29.3,104.9,89.0
O=C(COCc1ccncc1)N1CCN(c2ccc(F)cc2Cl)CC1,-5.5,.,.,.,.,.,.,.
CC(C)n1c2ccccc2c2cc([N+](=O)[O-])ccc21,-2.9,-10.9,96.1,2.1,-25.7,10.9,100.4,110.5
CCCCCc1ccc(OCCCC[n+]2ccccc2)c(CCCCC)c1,.,12.5,89.3,0.4,-4.1,-12.5,88.0,96.7
SMILES,SMARCA2 activ,SR-BI DiI-HDL act,Yeast superoxide,AHR act,Lipid droplet,SR-BI DiI inh,Superoxide pick,DHE fluor count
O=C(NC(=S)NNC(=O)c1ccccc1O)c1ccco1,0.7,-109.7,57.5*,14.8,-13.7,109.7*,93.2,111.0
CSc1nc2[nH]c3c(c2c2nncn12)CC(C)(C)OC3,1.0,-2.1,80.9,9.0,-0.9,2.1,.,.
CNC(=O)COc1ccc(Nc2nnc(-c3ccc(C)c(S(N)(=O)=O)c3)c3ccccc23)cc1,-3.0,-11.9,41.8*,0.3,9.8,11.9,101.4,92.0
CCOC(=O)C1CSCCS(=O)(=O)N1Cc1ccc(F)cc1 (configuration not stated),2.9,.,.,.,.,.,.,.
O=C(c1cccc(F)c1)N1CCN(c2cccc(C(F)(F)F)c2)CC1,2.9,13.4,100.2,-6.9,-11.1,-13.4,92.5,88.7
Cc1ccc(CNC(=O)Cn2nnc(C(=O)Nc3cc(C)ccc3C)c2N)cc1,-0.8,5.2,57.2*,8.2,19.0,-5.2,98.6,105.1
COc1ccc(CNS(=O)(=O)/C=C/c2ccccc2CNC(=O)OC(C)(C)C)cc1,-4.3,.,.,.,.,.,.,.
CN(c1ccc(C(=O)O)cc1)S(=O)(=O)c1ccccc1,-1.7,30.2,101.8,3.1,.,-30.2,113.8,106.4
CCc1ccccc1NC(=O)Cn1nc(C)n2cccc2c1=O,-0.1,5.1,63.3*,-0.1,-0.6,-5.1,98.3,88.3
CC(C)CCNC(=O)C1CCN(c2cncnc2)CC1,1.8,.,.,.,.,.,.,.
COc1ccc(CNC(=O)c2cc3ccccc3oc2=O)cc1,0.0,22.4,63.2*,-3.7,2.3,-22.4,96.3,93.4
c1ccc(CC(Nc2cccnc2)c2ccccc2)cc1 (configuration not stated),-6.9,.,.,.,.,.,.,.
CCC(=O)N1CCc2cc(S(=O)(=O)NCCC(=O)N3CCN(c4cccc(C)c4)C(C)C3)ccc21 (configuration not stated),0.0,-3.4,63.3*,2.4,-18.8,3.4,105.1,109.1
COc1ccc(C2Nc3ccccc3NC3=C2C(=O)CC(C)(C)C3)cc1OC (configuration not stated),-1.3,-4.1,99.2,1.4,-13.9,4.1,.,.
Cc1ccc(S(=O)(=O)Nc2c(C)cc(C)nc2Cl)cc1,-4.0,15.0,49.8*,0.5,-9.2,-15.0,101.5,106.8
CCOc1ccc(NC(=O)CN(C)C(=O)c2ccncc2)cc1OCC,-2.2,0.4,103.6,.,1.6,-0.4,.,.
COc1ccc(/C=C/C(=O)NCC2COc3ccccc3O2)cc1OC (configuration not stated),1.9,-13.7,104.8,6.4,-0.8,13.7,.,.
Cc1ccc(-n2cc3c(=O)n(C)c(=O)n(C)c3c2)cc1C,2.5,-37.1,89.0,8.5,.,37.1,.,.
CC1CCN(S(=O)(=O)c2ccc(C(=O)Nc3nnc(C4CC4)o3)cc2)CC1,-3.9,32.6,82.8,-2.4,-2.3,-32.6,87.3,97.9
